Assay results collected from several papers.
Lines come from different studies, so protocols differ.
Target: Histamine H3 receptor (HRH3, Homo sapiens, UniProt Q9Y5N1)

Compound	assay	setting	inhibition [%]
CC(C)N1CCC[C@H]1CNC(=O)c1cn(C2CCCC2)c(=O)c2c1c1ccccc1n2C	ligand displacement, radioligand	10 µM	26
Cc1c(N2CCNCC2)nc2ccc(Br)cc2c1C(=O)NC[C@H](CCC(=O)O)c1ccccc1Cl	ligand displacement	10 µM	16.9
c1ccc(C(NCCNC(c2ccccc2)c2ccccc2)c2ccccc2)cc1	cell-free assay	10 µM	1
O=C(Nc1cccnn1)N1CCN([C@@H]2CCOc3cc(C(F)(F)F)ccc32)CC1	cell-free assay	20 µM	11
CN(CCN1CCC(OC(=O)Nc2ccccc2-c2ccccc2)CC1)C(=O)c1ccc(CN2CCC(C(N)=O)CC2)cc1	ligand displacement, radioligand	1 µM	72
C[C@H](C(=O)N[C@H]1COc2ccccc2[C@@H]1S(C)(=O)=O)c1ccc(F)cc1	cell-free assay	10 µM	1
COCc1c(-c2cc3cc(C)cc(OC)c3s2)c2c(N)ncnn2c1CN1CCNC(=O)C1	ligand displacement, radioligand	10 µM	-8
N#CC1(c2ccccn2)CCN(Cc2cc(C(=O)O)c(=O)n3ccccc23)CC1	cell-free assay	10 µM	4.08
